The species named for experiment [1] is Homo sapiens. In words: Inhibition of NF-kappaB in HUVECtert assessed as reduction in TNFalpha-induced VCAM-1 mRNA expression level at 10 uM pretreated for 30 mins followed by TNFalpha stimulation measured after 4 hrs by qRT-PCR analysis. The procedure, abridged: (§1)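 HUVECtert (immortalised HUVEC, used to passage 15), 0.5 × 10^6 cells grown 48 h on gelatin-coated dishes. Preincubated 30 min with compound or 0.1% DMSO vehicle, then TNFα 10 ng/mL for 2 h (E-selectin) or 4 h (VCAM-1, ICAM-1). After RNA isolation and cDNA synthesis, mRNA was quantified by qRT-PCR using the 2−ΔΔCt method. Means ± SD, n = 3.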
(In general: In qPCR the cycle at which signal appears reflects the starting amount.)

For experiment [2], the species on record is Homo sapiens. The experiment can be described thus: Inhibition of NF-kappaB in HUVECtert assessed as reduction in TNFalpha-induced ICAM-1 mRNA expression level at 10 uM pretreated for 30 mins followed by TNFalpha stimulation measured after 4 hrs by qRT-PCR analysis. In a few lines: as §1
For experiment [3], the species on record is Homo sapiens. The experiment can be described thus: Inhibition of NF-kappaB in HUVECtert assessed as reduction in TNFalpha-induced E-selectin mRNA expression level at 10 uM pretreated for 30 mins followed by TNFalpha stimulation measured after 2 hrs by qRT-PCR analysis. In a few lines: as §1
Experiment [4] in a line: Inhibition of NF-kappaB in HUVECtert assessed as reduction in TNFalpha-induced VCAM-1 expression level pretreated for 30 mins followed by TNFalpha stimulation measured after 18 hrs by flow cytometry. Also noted: species or system Homo sapiens. The procedure, abridged: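 FITC-antibody surface staining, flow cytometry; expression relative to TNFα-stimulated control. Parthenolide 10 μM as positive control; means ± SD, n = 3, one-way ANOVA/Dunnett versus vehicle.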
(In general: In flow cytometry, cells or beads pass a laser one at a time.)

The species named for experiment [5] is Homo sapiens. The experiment can be described thus: Inhibition of NF-kappaB in HUVECtert assessed as reduction in TNFalpha-induced VCAM-1 mRNA expression level at 35 uM pretreated for 30 mins followed by TNFalpha stimulation measured after 4 hrs by qRT-PCR analysis.
The species entered for experiment [6] is Homo sapiens. The experiment can be described thus: Inhibition of NF-kappaB in HUVECtert assessed as reduction in TNFalpha-induced ICAM-1 mRNA expression level at 35 uM pretreated for 30 mins followed by TNFalpha stimulation measured after 4 hrs by qRT-PCR analysis.
The species named for experiment [7] is Homo sapiens. The experiment can be described thus: Inhibition of NF-kappaB in HUVECtert assessed as reduction in TNFalpha-induced E-selectin mRNA expression level at 35 uM pretreated for 30 mins followed by TNFalpha stimulation measured after 2 hrs by qRT-PCR analysis.
For experiment [8], the species on record is Homo sapiens. The experiment can be described thus: Reduction in cyclin D1 level in HUVECtert at 1 uM by Western blot analysis. The class given is functional. Conditions: TDE = time-dependent effect. In a few lines: (§2)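 HUVECtert treated with 1 μM cycloheximide, 2 μM agent, vehicle, or left untreated for a time course; cyclin D1 or survivin by Western blot, actin loading control; means ± SD of three blots, one-way ANOVA/Dunnett versus untreated.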

The species named for experiment [9] is Homo sapiens. The experiment can be described thus: Reduction in survivin level in HUVECtert at 1 uM by Western blot analysis. Conditions: TDE = time-dependent effect. In kind it is functional. In a few lines: as §2
(Immunoblotting shows a protein as a band on a membrane.)

The species entered for experiment [10] is Homo sapiens. In words: Reduction in p53 level in HUVECtert at 1 uM after 8 hrs by Western blot analysis. The class given is functional.
The species named for experiment [11] is Homo sapiens. The experiment can be described thus: Reduction in cyclin A level in HUVECtert at 1 uM after 8 hrs by Western blot analysis. The class given is functional.
For experiment [12], the species on record is Homo sapiens. In words: Inhibition of NF-kappaB in HUVECtert assessed as reduction in cyclin D1 mRNA expression level at 1 uM measured up to 240 mins by qRT-PCR analysis. The procedure, abridged: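 HUVECtert incubated without TNFα with 2 μM agent, 1 μM cycloheximide or 0.1% DMSO for 0.5−4 h; cyclin D1 mRNA by qRT-PCR, 2−ΔΔCt analysis.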
For experiment [13], the species on record is Homo sapiens. In words: Inhibition of de novo protein synthesis in HUVECtert at 1 to 35 uM after 30 mins by Click-iT OPP/Alexa fluor 488 picolyl azide reagent based confocal fluorescence microscopy. The class given is functional. In a few lines: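 Cells on gelatin coverslips (24 h) exposed 30 min to agent (2 or 5 μM; cycloheximide 1, 3.5, 35 μM) or 0.1% DMSO, then 20 μM OPP for 30 min; formaldehyde fixation, Triton permeabilisation, Alexa 488 picolyl azide click reaction 30 min, nuclear counterstain; confocal imaging at 10×, constant gain and exposure.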

The species named for experiment [14] is Homo sapiens. In words: Inhibition of de novo protein synthesis in HUVECtert at 1 to 35 uM after 30 mins by Click-iT OPP/Alexa fluor 488 picolyl azide reagent based flow cytometry. The class given is functional. In a few lines: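 HUVECtert (1 × 10^6 cells in tubes) exposed 30 min to agent (2 or 5 μM; cycloheximide 1−35 μM) or vehicle, then 20 μM OPP 30 min; fixed, permeabilised, Alexa 488 click-labelled in Tris buffer pH 7.4; FL-1 flow cytometry relative to control; n = 3, one-way ANOVA/Dunnett.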

Each structure is given as a SMILES string. Activity calls are given as the source filed them. No cut-off for these calls is given here.

Turning to `C=C1C(=O)O[C@@H]2C3O[C@]3(C)CC/C=C(\C)CC[C@@H]12` (some centres undefined), the inhibition entry in the experiment listed under Homo sapiens [1], in the experiment filed under Homo sapiens [2] and in the experiment filed under Homo sapiens [3] was “Active” throughout.
`C[C@@H]1C[C@@H]([C@H](O)CC2CC(=O)NC(=O)C2)C(=O)[C@@H](C)C1` [CYCLOHEXIMIDE]: the IC50 – broadly, the point on the concentration scale where inhibition reaches its midpoint – in experiment [4] came to 0.3 µM. Also, the inhibition result in the experiment filed under Homo sapiens [5], in the experiment filed under Homo sapiens [13] and in the experiment listed under Homo sapiens [14] was “Active” in each case. Besides, the inhibition entry in the experiment listed under Homo sapiens [6], in the experiment listed under Homo sapiens [7] and in the experiment listed under Homo sapiens [12] was “inactive” in each case. Moreover, the Activity result in the experiment filed under Homo sapiens [8] and in the experiment listed under Homo sapiens [9] was “Tde” throughout. Besides, the result in the experiment listed under Homo sapiens [10] and in the experiment listed under Homo sapiens [11] was inactive.

(Values after ChEMBL document CHEMBL4138188, “Eurycomalactone Inhibits Expression of Endothelial Adhesion Molecules at a Post-Transcriptional Level” (J Nat Prod, 2017).)
